Bioassay records as filed in PubChem.
Rows were chosen to be rich in hits. Some 1.5% of all compounds tested hit in one or more screens of this group.
PP1 inh: PP1-alpha phosphatase inhibitors, primary screen, counter-screen for PP5 inhibitor project, biochemical, fluorescence, OMFP substrate, single point. Serine/threonine-protein phosphatase PP1-alpha catalytic subunit (Homo sapiens), P62136. purified PP1alpha. inhibition, % at 6.7 µM. 320,000 compounds, 0.9% hits;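 active = inhibition above the mean inhibition of all tested compounds plus 3 SD, computed separately for each screening campaign, cut at about 15% in these data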
PKD1 kinase inh: inhibitors of human PKD1 kinase, biochemical, fluorescence polarization. Serine/threonine-protein kinase D1 (Homo sapiens), Q15139. PKD1 kinase fluorescence polarization assay. inhibition, % (no concentration beside the values). 200,000 compounds, 0.056% hits. AID 797, 2007; in the data active = inhibition above about 50%
RBBP9 inh: human RBBP9 inhibitors, primary screen, biochemical, fluorescence polarization, FP-Rh probe, HTS | Serine hydrolase RBBP9 (Homo sapiens), O75884 | recombinant RBBP9 | inhibition, % at 7.94 µM | 220,000 compounds, 0.2% hits | AID 1515, 2009;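 active = inhibition above the campaign mean of all tested compounds plus 3 SD, cut at about 14% in these data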;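 note: plate controls were DMSO wells with RBBP9 for no effect and wells lacking RBBP9 protein for full effect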
Target sequence (O75884 whole entry, looked up): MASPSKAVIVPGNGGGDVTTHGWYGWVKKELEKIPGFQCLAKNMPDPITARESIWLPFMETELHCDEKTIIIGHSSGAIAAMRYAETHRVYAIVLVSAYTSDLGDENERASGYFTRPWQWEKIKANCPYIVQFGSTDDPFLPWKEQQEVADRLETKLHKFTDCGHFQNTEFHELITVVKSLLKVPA
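Material: RBBP9 protein. Amount: RBBP9 at 2.5 µM in dispensed solution, before mixing. Schedule: 30 min then 45 min, 25 °C. Medium: Tris buffer pH 8.0, NaCl, Pluronic. Measured by: fluorescence polarization. Measure: percent inhibition from mP, scaled between DMSO and no-protein wells. Replication: one well per compound.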
p97 inhibitor: inhibitors of human p97 ATPase, primary screen, biochemical | 220,000 compounds, 0.42% hits | inhibition, % at 8 µM | Transitional endoplasmic reticulum ATPase (Homo sapiens), P55072 | recombinant p97 ATPase, Kinase-Glo ATP luminescence, 3 h; in the data active = inhibition above about 15%;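 note: 0% = DMSO vehicle and 100% = wells lacking enzyme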
Hsp70 activator: Hsp70 transcriptional activators, primary screen, cell-based, HeLa, Hsp70 promoter luciferase, luminescence, 10 µM; HeLa Hsp70 promoter luciferase reporter; scaled: vehicle 0, proteasome-inhibitor control 100%; activation, % at 10 µM; 200,000 compounds, 0.04% hits; AID 1203, 2008;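 active = activation above the mean across all tested compounds plus 3 SD, cutoff set per campaign, cut at about 5.5% in these data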;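 note: 100% = MG132 at 30 µM as the positive control and 0% = DMSO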
PP5 primary: PP5 phosphatase inhibitors, primary screen, biochemical, fluorescence; Serine/threonine-protein phosphatase 5 (Homo sapiens), P53041; purified PP5c, OMFP substrate fluorescence; inhibition, % at 6.7 µM; 320,000 compounds, 0.18% hits; AID 1987, 2009;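 active = inhibition above the campaign's mean inhibition across all tested compounds plus 3 SD, cut at about 9.5% in these data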;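 note: 0% = DMSO only and 100% = 100 µM cantharidin control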
Target sequence (P53041 whole entry, looked up): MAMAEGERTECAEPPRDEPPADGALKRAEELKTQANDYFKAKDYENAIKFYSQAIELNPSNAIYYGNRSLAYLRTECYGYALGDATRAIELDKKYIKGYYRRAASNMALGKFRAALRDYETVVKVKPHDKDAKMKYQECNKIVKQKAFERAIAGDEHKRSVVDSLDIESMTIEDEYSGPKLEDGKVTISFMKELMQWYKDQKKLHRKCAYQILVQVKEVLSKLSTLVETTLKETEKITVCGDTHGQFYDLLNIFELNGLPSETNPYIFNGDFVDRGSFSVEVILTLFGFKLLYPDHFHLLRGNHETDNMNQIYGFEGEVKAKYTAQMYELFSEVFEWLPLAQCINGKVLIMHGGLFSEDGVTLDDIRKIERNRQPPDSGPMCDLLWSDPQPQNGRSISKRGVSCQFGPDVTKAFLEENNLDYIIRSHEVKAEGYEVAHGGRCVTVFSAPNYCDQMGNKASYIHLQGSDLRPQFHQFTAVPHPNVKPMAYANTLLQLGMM
* hit, by the source's call.

Results for Cc1ccc(C2=NN=C(NC(=O)CSc3nnc4c5ccccc5n(C)c4n3)SC2)cc1 ?
PP1 inh: 21.8*; PKD1 kinase inh: -1.7; RBBP9 inh: -12.5; p97 inhibitor: -5.8; Hsp70 activator: -0.5; PP5 primary: 1.2

How did Cn1c(N)c(C(=O)COC(=O)c2cc(-c3ccco3)nc3ccccc23)c(=O)n(Cc2ccccc2)c1=O do in these assays?
PP1 inh: 30.0*; PKD1 kinase inh: -7.7; RBBP9 inh: -23.2; p97 inhibitor: 10.7; Hsp70 activator: -0.1; PP5 primary: 3.4

What do the screens show for `COc1cc2c(cc1NC(=O)COC(=O)/C=C/c1ccc([N+](=O)[O-])cc1)oc1ccccc12`?
PP1 inh: -4.3; RBBP9 inh: 6.8; p97 inhibitor: 14.6*; PP5 primary: 4.1

Results for C=CCCC(=O)NC1CC(C)(C)Cc2c1cnn2-c1ccc(OC)cc1 (stereo unspecified) ?
PP1 inh: -11.1; PP5 primary: 1.7

Results for COc1ccccc1CNC(=O)C1CCCN(S(=O)(=O)c2ccc3c(c2)CC(C)N3C(C)=O)C1 (stereo unspecified) ?
PP1 inh: 3.9; PP5 primary: 1.2

How did COc1ccccc1NCC(=O)NNC(C)C(=O)Nc1cccc(Cl)c1 (stereo unspecified) do in these assays?
PP1 inh: -0.7; PKD1 kinase inh: -6.7; RBBP9 inh: -2.7; p97 inhibitor: -5.0; Hsp70 activator: -0.3; PP5 primary: -2.0

How did CCCOc1ccc(OCCSc2ncccn2)cc1 do in these assays?
PP1 inh: 16.4*; PKD1 kinase inh: -3.6; RBBP9 inh: -0.5; p97 inhibitor: -1.8; Hsp70 activator: 0.2; PP5 primary: 2.0

Results for O=C(CNC(=O)c1ccccc1)N/N=C/C=C/c1ccccc1 ?
PP1 inh: 0.8; PP5 primary: 1.3

Results for O=C(Nc1nnc(-c2ccccn2)o1)c1cccc(Br)c1 ?
PP1 inh: 15.5*; PKD1 kinase inh: 0.9; RBBP9 inh: -7.5; p97 inhibitor: 7.8; Hsp70 activator: -0.4; PP5 primary: 0.6

Results for CN1CCN(c2ccc(CNS(=O)(=O)c3ccc(Cl)cc3)cc2)CC1 ?
PP1 inh: -2.6; RBBP9 inh: -3.7; p97 inhibitor: -3.4; PP5 primary: -0.3

Results for O=c1c2c3c(sc2nc(N2CCNCC2)n1-c1cccc(Cl)c1)CCCCC3 ?
PP1 inh: 15.2*; RBBP9 inh: 2.7; p97 inhibitor: 12.6; PP5 primary: 1.2

How did COc1cc(OC)c2c(-c3ccccc3)cc(=O)oc2c1C(CCN1CCN(c2ccccc2)CC1)c1ccc(N(C)C)cc1 (stereo unspecified) do in these assays?
PP1 inh: 15.9*; PP5 primary: 5.2

How did O=C(NCCCN1CCCC1=O)c1ccc([N+](=O)[O-])s1 do in these assays?
PP1 inh: -6.8; PP5 primary: -0.9

How did c1ccc(-c2nnc3sc(-c4ccncc4)nn23)cc1 do in these assays?
PP1 inh: 1.0; PKD1 kinase inh: -2.8; RBBP9 inh: 1.2; p97 inhibitor: -5.0; Hsp70 activator: -0.1; PP5 primary: -0.7

How did [O-][n+]1c2cc(C(F)(F)F)ccc2c2n1CCN=C2c1ccc(Cl)cc1 do in these assays?
PP1 inh: 1.2; PP5 primary: 3.8

Results for O=C(Cc1csc(NC(=O)c2ccc(F)cc2)n1)NO ?
PP1 inh: -2.8; PKD1 kinase inh: 5.7; RBBP9 inh: 12.2; p97 inhibitor: 0.5; Hsp70 activator: -0.5; PP5 primary: -0.1

Results for C=CCCCCCCCCC(=O)N1CCN(c2cc3c(cc2F)c(=O)c(C(=O)O)cn3CC)CC1 ?
PP1 inh: 9.8; PP5 primary: -0.7

What do the screens show for `CCc1cccc2c(C(=O)CCl)c[nH]c12`?
PP1 inh: 0.0; PKD1 kinase inh: 1.2; RBBP9 inh: -0.9; p97 inhibitor: 17.9*; Hsp70 activator: -0.2; PP5 primary: -1.0

Results for COC(=O)CCC(=O)OC1(C)C(=O)C2=CN(CC3CC3)C(c3ccc(OC)cc3)=CC2=C(Br)C1=O (stereo unspecified) ?
PP1 inh: 17.2*; PP5 primary: 7.1

What do the screens show for `Cc1ccnc(Sc2ccc([N+](=O)[O-])cc2[N+](=O)[O-])n1`?
PP1 inh: -1.9; PKD1 kinase inh: 2.4; RBBP9 inh: -3.4; p97 inhibitor: 15.9*; Hsp70 activator: 0.3; PP5 primary: 0.2

How did CC1(C)Cc2c(C#N)c(N3CCN(C(=O)c4ccccc4)CC3)nc(-c3ccco3)c2CS1 do in these assays?
PP1 inh: 15.5*; PKD1 kinase inh: -7.4; RBBP9 inh: 5.9; p97 inhibitor: 2.3; Hsp70 activator: 0.3; PP5 primary: 1.4

How did NC(=O)c1sc2nc3c(c(-c4ccco4)c2c1N)CCC3 do in these assays?
PP1 inh: 0.3; PKD1 kinase inh: 20.2; RBBP9 inh: -3.8; p97 inhibitor: 14.4; Hsp70 activator: -0.3; PP5 primary: 1.6

How did Cc1ccccc1COc1ccc(/C(O)=C2/C(=O)C(=O)N(CCCn3ccnc3)C2c2ccco2)cc1 (stereo unspecified) do in these assays?
PP1 inh: 17.5*; PP5 primary: 2.6

How did CCc1ccc2[nH]c3nc(N/N=C/c4ccc(O)cc4O)nnc3c2c1 do in these assays?
PP1 inh: 16.8*; PP5 primary: 1.4

Results for Cn1c(=O)c2c(SCC(=O)NCc3ccco3)nc(-c3ccccc3Cl)nc2n(C)c1=O ?
PP1 inh: 17.0*; PP5 primary: 0.9

Results for O=C(Nc1ccc(Cl)cc1Cl)c1ccc(-c2ccccc2)cc1 ?
PP1 inh: -3.7; PKD1 kinase inh: -4.4; RBBP9 inh: -7.2; p97 inhibitor: -6.5; Hsp70 activator: -0.4; PP5 primary: -0.6

What do the screens show for `COC(=O)CSc1nc2ccc(NC(=O)CSc3nnnn3Cc3ccccc3)cc2s1`?
PP1 inh: 0.3; PKD1 kinase inh: 4.9; RBBP9 inh: -16.7; p97 inhibitor: -7.4; Hsp70 activator: -0.3; PP5 primary: 0.1

Results for CCOC(=O)/C(=C/C1=CC(=C/N(C)C)/C(=O)O1)C(C)=O ?
PP1 inh: 1.4; RBBP9 inh: -11.7; p97 inhibitor: 2.5; PP5 primary: 0.8

Results for Cc1ccccc1OCC(=O)NNC(=S)NC(=O)c1ccco1 ?
PP1 inh: 16.8*; PKD1 kinase inh: 3.5; RBBP9 inh: 4.3; p97 inhibitor: -1.0; Hsp70 activator: -0.4; PP5 primary: 0.1

How did C=CCOc1cccc(C2C(C(=O)c3cc4ccccc4o3)=C(O)C(=O)N2c2cc(C)on2)c1 (stereo unspecified) do in these assays?
PP1 inh: 28.4*; PP5 primary: 1.5

What do the screens show for `COc1ccc(-c2csc(Nc3ncccc3C)n2)cc1OC`?
PP1 inh: -0.1; PKD1 kinase inh: -3.1; RBBP9 inh: -2.5; p97 inhibitor: -2.7; Hsp70 activator: 0.2; PP5 primary: 0.7
